Laboratory results from ChEMBL document CHEMBL3739310, “Deguelins, Natural Product Modulators of NF1-Defective Astrocytoma Cell Growth Identified by High-Throughput Screening of Partially Purified Natural Product Extracts” (J Nat Prod, 2015).
The source made the active and inactive calls. The calls are words filed in the database; no cut-off is given here.

Key:
[1] = system: K5001; experiment: Induction of apoptosis in mouse Nf1 defective and Trp53 defective K5001 cells assessed as DNA fragmentation at 10 uM up to 48 hrs by ELISA; assay type: functional, cell-based
[2] = Growth inhibition of Nf1 defective and Trp53 defective mouse K5001 cells after 2 days by XTT assay; details: K5001, 2 days
[3] = biological target: RAC-alpha serine/threonine-protein kinase (Mus musculus) (UniProt P31750); experiment: Inhibition of AKT phosphorylation in Nf1 defective and Trp53 defective mouse K1492 cells; assay type: cell-based
RAC-alpha serine/threonine-protein kinase (Mus musculus), sequence (P31750 whole entry): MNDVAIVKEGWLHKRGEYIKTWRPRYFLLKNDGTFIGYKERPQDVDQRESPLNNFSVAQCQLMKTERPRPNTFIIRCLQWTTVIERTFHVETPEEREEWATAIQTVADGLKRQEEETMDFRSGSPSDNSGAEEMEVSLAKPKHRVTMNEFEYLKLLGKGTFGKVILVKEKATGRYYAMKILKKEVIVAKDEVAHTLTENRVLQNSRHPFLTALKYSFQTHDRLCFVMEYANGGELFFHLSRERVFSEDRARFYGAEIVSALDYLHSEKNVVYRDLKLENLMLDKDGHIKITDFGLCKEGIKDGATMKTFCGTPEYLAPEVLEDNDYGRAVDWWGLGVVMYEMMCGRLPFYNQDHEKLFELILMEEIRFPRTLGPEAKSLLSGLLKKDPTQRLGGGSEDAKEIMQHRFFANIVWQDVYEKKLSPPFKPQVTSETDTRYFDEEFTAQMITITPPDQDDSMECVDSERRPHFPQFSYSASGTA

[4] = Growth inhibition of Nf1 defective and Trp53 defective mouse KR158 cells after 2 days by XTT assay; details: KR158, 2 days
[5] = Growth inhibition of Nf1 defective and Trp53 defective mouse K1492 cells after 2 days by XTT assay; details: K1492, 2 days
[6] = Induction of ROS generation in Nf1 defective and Trp53 defective mouse K5001 cells at 10 uM after 6 hrs by DCFDA fluorogenic dye-based fluorimetric analysis; assay type: functional
Method in brief: (§1)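 Cells plated at 1000/well in black-wall, clear-bottom, polylysine-coated 384-well plates and treated 6 h with 10 μM compound or DMSO control. Carboxymethyl H2DCFDA (10 mM stock in DMSO) added at 25 μM final for the last 1 h. After two PBS washes, cell-associated fluorescence read bottom-mode at Ex 495/Em 529 nm. Result expressed as T/C ratio versus untreated controls, means ± SD.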

[7] = Induction of ROS generation in Nf1 defective and Trp53 defective mouse KR158 cells at 10 uM after 6 hrs DCFDA fluorogenic dye-based fluorimetric analysis; assay type: functional; method in brief: as §1
[8] = biological target: RAC-alpha serine/threonine-protein kinase (Mus musculus) (UniProt P31750); experiment: Inhibition of AKT phosphorylation in Nf1 defective and Trp53 defective mouse K5001 cells; assay type: cell-based
[9] = Growth inhibition of Nf1 defective and Trp53 defective mouse primary astrocytes after 2 days by XTT assay; details: Astrocyte
[10] = Induction of ROS generation in Nf1 defective and Trp53 defective mouse K1492 cells at 10 uM after 6 hrs DCFDA fluorogenic dye-based fluorimetric analysis; assay type: functional; method in brief: as §1
[11] = system: KR158; experiment: Induction of apoptosis in Nf1 defective and Trp53 defective mouse KR158 cells assessed as DNA fragmentation at 10 uM up to 48 hrs by ELISA; assay type: functional, cell-based
[12] = Growth inhibition of Nf1 defective and Trp53 defective mouse KR158 cells at 80 uM after 2 days by XTT assay; details: KR158, 2 days, read-out: GI

| SMILES | Activity [1] | IC50 [2] | inhibition [3] | IC50 [4] | IC50 [5] | fold change (FC) [6] | fold change (FC) [7] | inhibition [8] | IC50 [9] | fold change (FC) [10] | Activity [11] | inhibition of growth at 80 µM [12] |
| --- | --- | --- | --- | --- | --- | --- | --- | --- | --- | --- | --- | --- |
| COc1cc2c(cc1OC)[C@@H]1C(=O)c3ccc4c(c3O[C@@H]1CO2)C=CC(C)(C)O4 [DEGUELIN] | inactive | 1.2 µM | inactive | 12.6 µM | > 80 µM | 3.5 | 3.9 | inactive | > 80 µM | 5.6 | inactive |  |
| COc1cc2c(cc1OC)-c1c(oc3c4c(ccc3c1=O)OC(C)(C)C=C4)CO2 [DEHYDRODEGUELIN] | inactive | 1.2 µM | inactive | > 80 µM | > 80 µM |  |  | inactive | > 80 µM |  | inactive | 40% |
